Values belong to the molecule of their own block, whether it stands above or below them.
Key:
[1] = biological target: T1, Melanin-concentrating hormone receptor 1 (Homo sapiens, UniProt Q99705); assay: Displacement of [I125I]MCH from human MCH1 receptor expressed in CHO cells by scintillation counting; assay type: cell-based
Procedure, shortened: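 SPA competition on membranes of CHO cells stably expressing human MCH1, premixed with WGA-PVT beads (0.25 mg/well). Test compound was added at increasing concentrations with [125I]-MCH in HEPES pH 7.4 buffer containing CaCl2, MgCl2 and 0.2% BSA, incubated 2 h at room temperature, then scintillation-counted. Phe-(D)Tyr-MCH served as reference ligand; IC50 came from sigmoidal dose-response fits.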

[2] = biological target: Somatostatin receptor type 4 (Homo sapiens, UniProt P31391); assay: Displacement of [125I]iodotyrosyl from human SST4 receptor expressed in CHO cells; assay type: cell-based
Chain of Somatostatin receptor type 4 (P31391 whole entry): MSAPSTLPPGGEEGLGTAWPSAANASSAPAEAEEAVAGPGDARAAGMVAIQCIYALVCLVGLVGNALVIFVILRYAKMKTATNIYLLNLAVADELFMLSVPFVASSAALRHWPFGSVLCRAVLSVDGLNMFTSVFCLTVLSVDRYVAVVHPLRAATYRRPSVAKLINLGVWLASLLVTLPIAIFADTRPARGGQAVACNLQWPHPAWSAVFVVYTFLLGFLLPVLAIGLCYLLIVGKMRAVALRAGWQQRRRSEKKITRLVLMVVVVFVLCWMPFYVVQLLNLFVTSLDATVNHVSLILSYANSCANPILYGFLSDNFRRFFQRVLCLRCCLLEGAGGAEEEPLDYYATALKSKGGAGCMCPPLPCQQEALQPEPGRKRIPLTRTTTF
Procedure, shortened: (§1)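 Membranes from CHO cells stably expressing cloned human sst1–5 were used at 2 µg protein/well (sst1), 0.2 (sst2) or 0.7 (sst3, sst4, sst5). After GF/B filtration, bound label was counted. Nonspecific binding used 1 µM SST28; Ki came from single-site fits with known Kd; tested once in duplicate.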

[3] = biological target: Somatostatin receptor type 3 (Homo sapiens, UniProt P32745); assay: Displacement of [125I]iodotyrosyl from human SST3 receptor expressed in CHO cells; assay type: cell-based; procedure, shortened: as §1
Chain of Somatostatin receptor type 3 (P32745 whole entry): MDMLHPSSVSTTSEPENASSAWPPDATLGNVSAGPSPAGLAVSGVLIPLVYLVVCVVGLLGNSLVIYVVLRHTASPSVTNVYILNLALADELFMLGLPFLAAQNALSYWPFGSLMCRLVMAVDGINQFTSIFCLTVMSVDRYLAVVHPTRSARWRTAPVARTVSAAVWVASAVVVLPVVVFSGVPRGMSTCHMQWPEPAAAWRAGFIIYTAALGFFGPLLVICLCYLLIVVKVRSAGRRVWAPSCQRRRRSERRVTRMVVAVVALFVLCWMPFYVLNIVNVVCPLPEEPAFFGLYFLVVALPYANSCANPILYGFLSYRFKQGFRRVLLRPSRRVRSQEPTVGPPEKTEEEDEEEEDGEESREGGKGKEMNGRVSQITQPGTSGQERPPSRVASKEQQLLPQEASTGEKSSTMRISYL

[4] = biological target: Somatostatin receptor type 1 (Homo sapiens, UniProt P30872); assay: Displacement of [125I]iodotyrosyl from human SST1 receptor expressed in CHO cells; assay type: cell-based; procedure, shortened: as §1
Chain of Somatostatin receptor type 1 (P30872 whole entry): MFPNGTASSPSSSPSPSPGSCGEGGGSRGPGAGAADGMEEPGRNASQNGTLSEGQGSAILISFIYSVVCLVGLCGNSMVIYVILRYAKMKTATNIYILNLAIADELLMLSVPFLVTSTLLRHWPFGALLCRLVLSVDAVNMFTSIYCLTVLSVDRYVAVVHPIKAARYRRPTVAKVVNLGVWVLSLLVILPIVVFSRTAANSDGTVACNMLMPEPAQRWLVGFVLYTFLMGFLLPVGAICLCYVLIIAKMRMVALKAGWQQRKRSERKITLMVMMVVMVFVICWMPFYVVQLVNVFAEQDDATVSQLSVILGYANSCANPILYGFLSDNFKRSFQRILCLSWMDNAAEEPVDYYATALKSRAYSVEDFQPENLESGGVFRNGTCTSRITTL

[5] = biological target: Somatostatin receptor type 2 (Homo sapiens, UniProt P30874); assay: Displacement of [125I]iodotyrosyl from human SST2 receptor expressed in CHO cells; assay type: cell-based; procedure, shortened: as §1
Chain of Somatostatin receptor type 2 (P30874 whole entry): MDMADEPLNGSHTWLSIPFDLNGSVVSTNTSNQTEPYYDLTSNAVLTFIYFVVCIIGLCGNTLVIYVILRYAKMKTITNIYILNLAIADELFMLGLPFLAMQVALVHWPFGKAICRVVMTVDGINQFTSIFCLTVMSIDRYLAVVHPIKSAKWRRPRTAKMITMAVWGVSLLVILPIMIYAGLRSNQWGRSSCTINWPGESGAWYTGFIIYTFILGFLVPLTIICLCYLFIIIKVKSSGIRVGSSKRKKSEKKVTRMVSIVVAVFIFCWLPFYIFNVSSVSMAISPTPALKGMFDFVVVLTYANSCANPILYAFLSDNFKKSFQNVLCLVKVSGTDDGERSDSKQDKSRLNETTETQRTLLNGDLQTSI

[6] = biological target: Somatostatin receptor type 5 (Homo sapiens, UniProt P35346); assay: Displacement of [125I]iodotyrosyl from human SST5 receptor expressed in CHO cells; assay type: cell-based; procedure, shortened: as §1
Chain of Somatostatin receptor type 5 (P35346 whole entry): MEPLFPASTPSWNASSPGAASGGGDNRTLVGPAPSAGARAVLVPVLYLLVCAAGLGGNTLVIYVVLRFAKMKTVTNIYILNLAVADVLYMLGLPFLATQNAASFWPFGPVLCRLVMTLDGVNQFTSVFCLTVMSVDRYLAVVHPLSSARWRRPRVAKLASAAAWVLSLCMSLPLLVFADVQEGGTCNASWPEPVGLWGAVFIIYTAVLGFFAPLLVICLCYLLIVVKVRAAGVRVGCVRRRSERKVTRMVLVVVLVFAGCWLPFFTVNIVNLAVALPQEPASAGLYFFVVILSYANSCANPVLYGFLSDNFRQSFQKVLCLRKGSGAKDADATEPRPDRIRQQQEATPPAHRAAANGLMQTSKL

[7] = biological target: T1, Melanin-concentrating hormone receptor 1; assay: Displacement of [I125I]MCH from human MCH1 receptor expressed in CHO cells (empty) by scintillation counting; settings: 3 uM

T1 sequence (Q99705 whole entry): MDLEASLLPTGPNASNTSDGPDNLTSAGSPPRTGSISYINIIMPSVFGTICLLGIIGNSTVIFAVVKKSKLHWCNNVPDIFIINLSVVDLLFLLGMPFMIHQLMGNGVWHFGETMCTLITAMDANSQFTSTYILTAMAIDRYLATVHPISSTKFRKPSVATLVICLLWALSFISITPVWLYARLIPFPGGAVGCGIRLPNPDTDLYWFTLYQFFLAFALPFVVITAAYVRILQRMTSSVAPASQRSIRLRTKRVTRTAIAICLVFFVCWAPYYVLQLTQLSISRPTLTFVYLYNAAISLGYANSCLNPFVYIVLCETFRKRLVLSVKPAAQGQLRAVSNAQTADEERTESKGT

- IC50 [1]: 920 nM
Compound: COC[C@H]1O[C@H](OCc2ccc3ccccc3c2)[C@H](NC(=O)CCCN=C(N)N)[C@@H](OCc2ccc(Cl)cc2)[C@@H]1O

- Ki [1]: 1200 nM
Compound: COC[C@H]1OC(OCc2ccc(Cl)cc2)[C@H](NC(=O)CCCN=C(N)N)[C@@H](OCc2ccc(Cl)cc2)[C@@H]1O (some centres undefined)

- IC50 [1]: 120 nM
Compound: COC[C@H]1O[C@H](OCc2ccc(Cl)cc2)[C@H](NC(=O)CCCN=C(N)N)[C@@H](OCc2ccc(Cl)cc2)[C@@H]1O

- IC50 [2]: 180 nM
Compound: CS[C@@H]1O[C@H](COCc2ccccc2)[C@@H](O)[C@@H](OCc2ccc3ccccc3c2)[C@H]1NC(=O)CCN=C(N)N

- IC50 [2]: 440 nM
Compound: CS[C@@H]1O[C@H](COCc2ccc3ccccc3c2)[C@@H](O)[C@@H](OCc2ccc3ccccc3c2)[C@H]1NC(=O)CCN

- IC50 [2]: > 10000 nM
- IC50 [3]: 500 nM
- IC50 [4]: > 10000 nM
- IC50 [5]: > 10000 nM
- IC50 [6]: 70 nM
Compound: COC[C@H]1O[C@H](OCc2ccc3ccccc3c2)[C@H](NC(=O)CCCN)[C@H](OCc2ccc(Cl)cc2)[C@@H]1O

- Ki [1]: 1800 nM
Compound: COC[C@H]1OC(OCc2ccc3ccccc3c2)[C@H](NC(=O)CCCN=C(N)N)[C@@H](OCc2ccc(Cl)cc2)[C@@H]1O (some centres undefined)

- Ki [1]: 3500 nM
Compound: COC[C@H]1OC(OCCc2ccccc2)[C@H](NC(=O)CCCN=C(N)N)[C@@H](OCc2ccc(Cl)cc2)[C@@H]1O (some centres undefined)

- IC50 [1]: 540 nM
Compound: COC[C@H]1O[C@H](OCCc2ccccc2)[C@H](NC(=O)CCCN=C(N)N)[C@@H](OCc2ccc(Cl)cc2)[C@@H]1O

- IC50 [7]: > 3000 nM
Compound: COC[C@H]1O[C@@H](OCc2ccc(Cl)cc2)[C@H](NC(=O)CCCN=C(N)N)[C@@H](OCc2ccc3ccccc3c2)[C@@H]1O

- IC50 [2]: > 10000 nM
- IC50 [3]: 1320 nM
- IC50 [4]: > 10000 nM
- IC50 [5]: 3320 nM
- IC50 [6]: 180 nM
Compound: COC[C@H]1O[C@@H](OCCc2ccccc2)[C@H](NC(=O)CCCN)[C@@H](OCc2ccc3ccccc3c2)[C@@H]1O

- IC50 [1]: 1660 nM
Compound: COC[C@H]1O[C@@H](OCc2ccc(Cl)cc2)[C@H](NC(=O)CCCN=C(N)N)[C@@H](OCc2ccc(Cl)cc2)[C@@H]1O

- Ki [1]: 2600 nM
Compound: COC[C@H]1OC(OCc2ccc(Cl)cc2)[C@H](NC(=O)CCCN=C(N)N)[C@@H](OCc2ccc3ccccc3c2)[C@@H]1O (some centres undefined)

- IC50 [1]: 450 nM
Compound: COC[C@H]1O[C@H](OCc2ccc(Cl)cc2)[C@H](NC(=O)CCCN=C(N)N)[C@@H](OCc2ccc3ccccc3c2)[C@@H]1O

- Ki [1]: 6300 nM
Compound: COC[C@H]1OC(OCc2ccc3ccccc3c2)[C@H](NC(=O)CCN=C(N)N)[C@@H](OCc2ccc3ccccc3c2)[C@@H]1O (some centres undefined)

- IC50 [2]: 720 nM
Compound: CS[C@@H]1O[C@H](COCc2ccc(Cl)cc2)[C@@H](O)[C@@H](OCc2ccc3ccccc3c2)[C@H]1NC(=O)CCCN=C(N)N

- IC50 [6]: 160 nM
Compound: COC[C@H]1OC(OCCc2ccccc2)[C@H](NC(=O)CCN)C(OCc2ccc3ccccc3c2)[C@@H]1O (some centres undefined)

- IC50 [1]: 1750 nM
Compound: COC[C@H]1O[C@@H](OCc2ccc3ccccc3c2)[C@H](NC(=O)CCCN=C(N)N)[C@@H](OCc2ccc(Cl)cc2)[C@@H]1O

- IC50 [1]: 1160 nM
Compound: COC[C@H]1O[C@H](OCc2ccc3ccccc3c2)[C@H](NC(=O)CCCN=C(N)N)[C@@H](OCc2ccc3ccccc3c2)[C@@H]1O

- IC50 [2]: 660 nM
Compound: CS[C@@H]1O[C@H](COCc2ccccc2)[C@@H](O)[C@@H](OCc2ccc3ccccc3c2)[C@H]1NC(=O)CCN

- IC50 [2]: > 10000 nM
- IC50 [4]: > 10000 nM
- IC50 [5]: > 10000 nM
- IC50 [6]: 50 nM
Compound: COC[C@H]1O[C@@H](OCc2ccc3ccccc3c2)[C@H](NC(=O)CCCN)[C@@H](OCc2ccc(Cl)cc2)[C@@H]1O

- IC50 [2]: 430 nM
- IC50 [3]: 6330 nM
- IC50 [4]: 9590 nM
- IC50 [5]: 980 nM
- IC50 [6]: 6000 nM
Compound: CS[C@@H]1O[C@H](COCc2ccc(Cl)cc2)[C@@H](O)[C@@H](OCc2ccc3ccccc3c2)[C@H]1NC(=O)CCN

- IC50 [2]: 4000 nM
- IC50 [3]: 380 nM
- IC50 [4]: 2800 nM
- IC50 [5]: 650 nM
- IC50 [6]: 20 nM
Compound: COC[C@H]1O[C@@H](OCc2ccc3ccccc3c2)[C@H](NC(=O)CCN)[C@@H](OCc2ccc3ccccc3c2)[C@@H]1O

- IC50 [2]: > 10000 nM
- IC50 [3]: 8400 nM
- IC50 [4]: > 10000 nM
- IC50 [5]: 6100 nM
- IC50 [6]: 200 nM
Compound: COC[C@H]1O[C@H](OCCc2ccccc2)[C@H](NC(=O)CCCN)[C@H](OCc2ccc3ccccc3c2)[C@@H]1O

- Ki [1]: 5100 nM
Compound: COC[C@H]1OC(OCc2ccc3ccccc3c2)[C@H](NC(=O)CCCN=C(N)N)[C@@H](OCc2ccc3ccccc3c2)[C@@H]1O (some centres undefined)

- Ki [1]: 6600 nM
Compound: COC[C@H]1OC(OCc2ccc3ccccc3c2)[C@H](NC(=O)CN=C(N)N)[C@@H](OCc2ccc(Cl)cc2)[C@@H]1O (some centres undefined)
